Reference: the EternaBench riboswitch data

Tested on: MS2 coat protein
Experiment: apparent Kd, MS2 coat protein; higher = weaker binding; RNA-MaP array; FMN 200 µM where present
Summary of the method: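 The titrant was SNAP-549-labelled MS2 coat protein, run from 0.7 or 1.5 nM in doubling steps to 3 µM. It was applied to designs transcribed by stalled E. coli RNA polymerase on Illumina sequencing-chip clusters, without ligand first and then with constant ligand, in 100 mM Tris-HCl pH 7.5, 80 mM KCl, 4 mM MgCl2, BSA, DTT, yeast tRNA and Tween-20. The apparent Kd is the median of filtered per-cluster binding-curve fits, with green signal normalised to red-channel RNA signal and control-cluster median Fmax.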

[1] = designed as: ON switch for flavin mononucleotide, no ligand
[2] = ligand present: flavin mononucleotide, designed as: ON switch for flavin mononucleotide
[3] = designed as: OFF switch for flavin mononucleotide, no ligand
[4] = ligand present: flavin mononucleotide, designed as: OFF switch for flavin mononucleotide

Sequence	apparent Kd [1] [nM]	apparent Kd [2] [nM]	apparent Kd [3] [nM]	apparent Kd [4] [nM]
AUAUGAUAGAUAGGAUAUACAUUGGAUUUAAAAGUAGAAGGAUCAAGUGGGAAAUGAACAUGAGGAUCACCCAUGUAAUAGGAU	107	78.2	–	–
GUAAAUCAUGUAGGAUAUGCAUGGCGAAGCUACGCAGAAGGACAUGAGGAUCACCCAUGUUAUAGCUACCAAGUUAGGUGGCAA	–	–	110	260
ACUUAGUACAAUUUAGAUCUACAUGAGGAUCACCCAUGUACUGAGGAUAUCAGCUCGAAUAGAGCUGAGAAGGCAGAAGUACUU	245	53.5	–	–
CUAGCAGAUGUAGGAUAUGCUCAGGAUAACUGAGCAGAAGGACAUGAGGAUCACCCAUGUAAAGUGUCUCUAAAUAACUGCUAG	–	–	22.9	80.5
CAGCUACCCAGUAUGGGUUUUUGUACAGAAGGCCAGGUACAUGAGGAUCACCCAUGUAAAGAUAUGGAGGAUAUGUUAGUGUAU	29.1	8.08	–	–
UUCCUCUUUGUGAGGAUAUCGUCCGUUUUUUGUUACGAGAAGGCACAUGAGGAUCACCCAUGUUUUUUGUUUUU	–	–	20.4	68.3
GCGUCAGAAUUAAUUGUGACAGGCAGAAGGCUAUAUCUUAUGUCAGACAUGAGGAUCACCCAUGUAGAGGAUAUGCAGUUACAC	–	–	10.6	17.9
CAGUCUACAGGAUAUACAUGAGGAUCACCCAUGUGUAUCAACCUUCUGUAAUCCACAUGUAGAAGGGUAGACUG	–	–	14.8	13.5
AGAGAAUAGGUAGGAUAUCUUAAUAGAAAGAAUAGAGAAGGACCACAUGAGGAUCACCCAUGUGAUGUCUUGAGACUACAUGGU	–	–	16.4	19.4
AAAGUAAACGAAGGAUAUGGUUACAUGAGGAUCACCCAUGUAAUGGUUGUGAUAUUGAUUAAGUUCCAGAAGGUCGUAUACAUA	–	–	199	371
GAUUAUAAGUAAGGAUAUGUAUAUGAAACAUAUACAGAAGGUACAUGAGGAUCACCCAUGUUCUUGCAGCGUGAAUAUGUAAUC	–	–	19.1	28.5
UCAUGAAGGACAGGAUAUGGACAUGAGGAUCACCCAUGUACAUGGGAUUAUAUACUGAAUUUAUACUAGAAGGGUUACAUAAAU	–	–	44.7	30.2
UGUGUGUGACAGGAUAUGCUGGUUGUGAGGCGGGUAGAAGGGUCUACAUGAGGAUCACCCAUGUGGCCGGUUGG	–	–	18.7	18.7
UAAAAGCUAGGAUAUACAUGAGGAUCACCCAUGUCACGGGUCCACUCAUCCUAUACGUGUAGAAGGAGCGACCC	–	–	–	19.2
AACUGACAUGAGGAUCACCCAUGUCAGGAUAUGAUUUGACGAAAUAAAAUAAGUCAUAUCAGAAGGGACAUGGA	–	–	25.9	46.9
CAAUUUAUAACAGGAUAUGUAAUUCAAUAGAAAAUAGAAGGGUUUUAUACAUGAGGAUCACCCAUGUCAUGUAUCAUAAUUACC	–	–	143	122
AAAAAGAUAGGAUAUACAUGAAAAAAAAAAAAAAAAAAAAGACAUGAGGAUCACCCAUGUAGAAGGGUCAAAAA	–	–	133	124
GGUGCAUAUGAGAAGGCGAUCAUGAAACAUGAUCGAGGAUAUCAUGUAAACAUGAGGAUCACCCAUGUAUGGGAAAAGUGCAUC	85.4	10.7	–	–
UUUUUUUAAUAGAAGGAGGACUUCAUGAGGAUCACCCAUGUGUUAGUACUUAGGAUAUGUAAUAACAUGAGGAUCACCCAUGUC	51.9	48.7	–	–
GUUUUUCCUCAUGUACAUGAGGAACAUGAGGAUCACCCAUGUAGAAGGAUUUCCCUUAAAUUAAAAUAGGAUAUACAUAUAUUU	–	–	88.6	58.9
AAUAAACUCACAGGAUAUAGCAGAGGUCGCGUGUACUUACAGGCGACUAUGCUAGAAGGGUGACCACAUGAGGAUCACCCAUGU	746	137	–	–

Sequence	apparent Kd [1] [nM]	apparent Kd [2] [nM]	apparent Kd [3] [nM]	apparent Kd [4] [nM]
GUUUGACAUGAGGAUCACCCAUGUAAGGAUAUACGAGUAGCUGCUAGGUAGUUAGUAUGUAGAAGGUGCGUGUU	–	–	65.7	62.6
AAAAAGCGAGGAUAUACAAAAGAGCGAAAGCUCAAAAGGAAACAUGAGGAUCACCCAUGUAGAAGGCGCAAGAA	–	–	21.7	20.3
UAUUGAGCAGGAUAUUAACGGGUUUACAUGAGGAUCACCCAUGUGGUCCCGUGUUAGCUAUAAGAAGGGCUGAUGA	–	–	35.5	120
GUGCCUUGGGAGAAGGUUACAUGCAAAGCAUUUAAAGGAUAUUCAUACCGGAAACGGACAUGAGGAUCACCCAUGUGGCACAAA	870	145	–	–
GUUAUAGGAGGAUAUACAUGAGGAUCACCCAUGUCUCACCCAUGGCAACGAACCUAUUGUAGAAGGCUUGAAGA	–	–	74.5	182
CAGGAAAUAGAGGAUAUAGGAGUCGAUAGACUCCUAGAAGGCUAUACAUGAGGAUCACCCAUGUGUCCUACCUG	–	–	16.7	43
UGUCCAUAGCAGAAGGCACAUCCACAAAAUAAAACAUGAGGAUCACCCAUGUGAGGAUAUGCUAUGGACUAAGAGCGAAAGCUC	–	–	5.44	21.8
AAGAUACAUGAGGAUCACCCAUGUGAGGAUAUGUGUAUCCCUAAAAAAGUGUGGGACCACAGAAGGUACUUGGA	–	–	61.7	55.4
UAGUAUUAACGAGGAUAUAAUAUGUUCAAUUUUUUAUAUUGUUUACAUGAGGAUCACCCAUGUUAUUAGAAGGCGUAUGGGAUU	67.2	58.8	–	–
CCUCCACAUUAGGAUAUCAUCAAACUAUUGUGAUGAGAAGGAAUGACAUGAGGAUCACCCAUGUUAUCGUGAUG	–	–	20.9	18.1
GCCGAAAGUGUGAGGAUAUACCUAUGGAAACAUAGGUAGAAGGCACAUGAGGAUCACCCAUGUUCCUCAUCGGC	–	–	123	623
AGCUGGUGACAGCAUCCAUCAAAACAUGAGGAUCACCCAUGUAGAAGGCUGUACGGUUACCGUACAGAGGAUAUACAAUGAUGG	–	–	7.61	9.36
UACAGCGUAGAUAAUAAUGAAUACAUGAGGAUCACCCAUGUAUAGGAUAUGCAGUGGAAUACACUGCAGAAGGAUACAUCGCUG	–	–	16.4	23
AGUACUACAGGAUAUACGAGGGAGGUCCACGUGACCCUUUUACAUGAGGAUCACCCAUGUAGAAGGGUAGUACA	–	–	23.3	26.8
GAAUAAUUGAUCCUUUUUUAUUACAUGAGGAUCACCCAUGUGCAGGAUAUCGAGAGUUUUAGAUUCGAGAAGGGCAAGAACUGU	–	–	905	629
UGGAUGUAGGAGAAGGAGGACUUCAUGAGGAUCACCCAUGUGUUAGGACUUAGGAUAUUUGACGACAUGAGGAUCACCCAUGUG	63.6	58.4	–	–
UGAACUUCAGAGAAGGUCGAACGGCAACGAUUCGAAGGAUAUCUGGAAACAUGAGGAUCACCCAUGUAACCGGGUGGAUGUCCU	–	–	43.3	182
UAAUAUCUGUAGGAUAUCGGUGGAGCACACGUAUGAGAAGGGCAGACAUGAGGAUCACCCAUGUAUAGGGUCCG	–	–	26.8	41
UAUAUAUAGUAAGGAUAUGUAUAUAUUUCAUAAACAGAAGGUACUGACAUGAGGAUCACCCAUGUUUUAGUGUGGGCAUGUAGA	–	–	60.1	83.8
UUAAAUCAUGUAGGAUAUGCAUGGCGAAGCUACGCAGAAGGACAUGAGGAUCACCCAUGUUAAAGCGACCGAGUUCGGUUGCAA	–	–	124	214
UAAAAGCAAGGAUAUACAUGAGGAUCACCCAUGUGAGGCUAAGUCUGCCAUGGCUCAGGUAGAAGGUGCGUCGA	–	–	51.3	241
